An excerpt weighted towards active compounds, which were near 1.5% of everything screened.
CHT block = inhibitors of human choline transporter CHT | 310,000 compounds, 0.86% hits | B-score at 10 µM | High affinity choline transporter 1 (Homo sapiens), Q9GZV3 | CHT-expressing cells, membrane potential dye, choline response; hits give low values;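 active = B-score over 3 SD under the library average, and starting fluorescence ratio not unusually high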;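 note: choline stimulus applied at its EC90 after an EC20 pre-addition; B-score computed on integrated fluorescence ratio after choline addition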
VLA-4 inh = inhibition in human VLA-4 binding assay, primary screen, VLA-4 allosteric modulator project, MLPCN library, flow cytometry, VLA-4 expressing cells | ligand binding flow cytometry | inhibition, % (about 7 µM as worked out from the volumes in the protocol) | 330,000 compounds, 0.2% hits; in the data active = inhibition above about 50%
Target sequence (P13612 whole entry, looked up): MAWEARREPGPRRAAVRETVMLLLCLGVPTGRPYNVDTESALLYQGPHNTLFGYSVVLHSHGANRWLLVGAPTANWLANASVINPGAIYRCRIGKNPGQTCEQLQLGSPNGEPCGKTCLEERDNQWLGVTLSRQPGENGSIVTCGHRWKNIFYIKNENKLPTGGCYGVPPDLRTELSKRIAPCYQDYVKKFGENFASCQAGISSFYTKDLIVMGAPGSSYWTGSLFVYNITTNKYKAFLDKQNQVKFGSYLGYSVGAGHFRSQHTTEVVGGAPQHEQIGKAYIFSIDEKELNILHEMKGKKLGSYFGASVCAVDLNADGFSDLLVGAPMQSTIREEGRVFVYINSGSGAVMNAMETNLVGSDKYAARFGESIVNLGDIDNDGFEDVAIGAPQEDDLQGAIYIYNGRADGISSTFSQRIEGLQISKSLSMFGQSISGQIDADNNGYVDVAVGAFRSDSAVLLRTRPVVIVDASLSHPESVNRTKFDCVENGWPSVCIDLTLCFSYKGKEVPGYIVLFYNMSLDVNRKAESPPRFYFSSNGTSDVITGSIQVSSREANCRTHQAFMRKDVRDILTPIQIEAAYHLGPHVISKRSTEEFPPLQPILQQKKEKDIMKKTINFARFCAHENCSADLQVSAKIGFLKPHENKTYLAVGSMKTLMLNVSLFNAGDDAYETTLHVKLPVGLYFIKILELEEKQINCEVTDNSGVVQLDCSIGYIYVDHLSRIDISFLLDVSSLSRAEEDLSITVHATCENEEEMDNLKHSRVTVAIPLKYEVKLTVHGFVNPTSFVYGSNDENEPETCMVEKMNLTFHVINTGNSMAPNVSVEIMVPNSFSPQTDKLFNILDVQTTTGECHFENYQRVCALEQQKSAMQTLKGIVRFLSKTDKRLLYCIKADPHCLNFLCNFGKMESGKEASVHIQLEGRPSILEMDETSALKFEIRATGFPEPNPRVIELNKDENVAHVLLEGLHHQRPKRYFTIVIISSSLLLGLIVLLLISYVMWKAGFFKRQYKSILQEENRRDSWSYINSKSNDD
CHT PAM = CHT positive allosteric modulators, primary screen, cell-based, membrane potential dye, choline EC20 | B-score at 10 µM | High affinity choline transporter 1 (Homo sapiens), Q9GZV3 | CHT-expressing cells; hits give high values; LV-AA mutant CHT in HEK293 cells | 310,000 compounds, 0.49% hits;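 active = initial fluorescence not abnormally high and integrated response B-score, plate-corrected, over 3 SD above library mean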
T cell modulator = modulators of CD8 T cell-vesicle binding, primary screen, mouse 2C CD8+ T cells, flow cytometry; 2C CD8+ T cell-vesicle binding; hits give low values; response (vesicle binding), % at 7 µM; 330,000 compounds, 0.068% hits; AID 2052, 2009;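 active = response, share of CD8 T cells binding vesicles, and their 90th percentile fluorescence all below set limits, cut at about 80% in these data, passing the limit was not always enough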;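 note: values below 100% mean blocked vesicle binding to the CD8+ T cells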
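Material: murine 2C transgenic CD8+ T lymphocytes / Also added: QL9-peptide-loaded Drosophila micro-vesicles bearing Ld, ICAM-1 and B7-1 / Schedule: binding step 1.5 h, 37 °C, antibody labelling 20 min, ice / Signal: flow cytometry, PE anti-B7-1 (FL2) versus Alexa647 anti-CD8 (FL8), PFA-fixed / Evaluation: percent CD8+ FL2 mean versus row control / Benchmarks: naked versus QL9-loaded vesicles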
CHT act confirm = CHT activators, confirmation, cell-based, membrane potential dye, duplicate; 2,500 compounds, 91% hits; CHT-expressing cells, membrane potential dye fluorescence (FDSS); % of choline EC20–EC90 response window; HEK293 expressing CHT LV-AA mutant; choline added at its EC20; activation, % at 10 µM; AID 504833, 2011; shares compounds with CHT PAM;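 active = primary screen active, with duplicate mean activation above negative control mean plus 3 SD, cut at about 11% in these data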
HEK293 MP dye = membrane potential response in parental HEK293 cells, counter-screen for CHT activator project, cell-based, membrane potential dye; membrane potential dye fluorescence (FDSS); measured after EC20 choline addition; AID 623908, 2012; 2,500 compounds, 62% hits; shares compounds with CHT PAM; ratio readout change at 10 µM, hits read low;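 active = duplicate-averaged ratio beyond 3 SD from buffer wells, up or down, though filed actives are nearly all decreases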
Starred values were filed as active, the others as inactive; i = inactive; · = no result given.

SMILES	CHT block	VLA-4 inh	CHT PAM	T cell modulator	CHT act confirm	HEK293 MP dye
COc1ccc2c(c1O)-c1c(OC)c(OC)cc3c1[C@H](C2)N(C)CC3	i	14	8.4*	100	56*	-66*
O=C1CC2OCC=C3CN4CCC56c7cc([N+](=O)[O-])ccc7N1C5C2C3CC46 (stereo unspecified)	i	19	i	396	51*	-50*
CC[n+]1c(SC)ccc2cc(OC)ccc21	i	3	i	214	64*	-59*
COC(=O)C1=C(c2ccc(-c3ccccc3)c(F)c2)C[C@@H]2CC[C@H]1N2C(=O)N1CCOCC1	·	-11	·	174	·	·
C[n+]1c(-c2ccccc2)cc(CCCCc2cc(-c3ccccc3)[n+](C)c(-c3ccccc3)c2)cc1-c1ccccc1	i	-22	6.8*	519	50*	-64*
O=[N+]([O-])c1ccc(N2CCCC2)c2ncccc12	i	11	i	224	·	·
CCNCCNc1ccc([N+](=O)[O-])c2cccnc12	i	-2	6.3*	884	27*	-66*
CCCOC(=O)c1ccc(-[n+]2c(-c3ccccc3)cc(-c3ccccc3)cc2-c2ccccc2)cc1	i	27	9.3*	175	18*	i
O=[N+]([O-])c1cccc2c([N+](=O)[O-])cccc12	·	9	·	i	·	·
Cn1c(=O)n(C)c2cc([N+](=O)[O-])c(N3CCNCC3)cc21	i	9	9.7*	372	0	i
O=C(NCCO)c1nsnc1NCCCl	i	6	i	430	·	·
Cc1cccc(NP(=O)(Oc2ccccc2)Oc2ccccc2)c1C	i	-12	i	480	·	·
COc1ccc(-n2c(/C=C/c3ccc(O)c(O)c3)nc3ccccc3c2=O)cc1	i	-70	i	546	·	·
COc1ccc(-n2c(SCCN(C)C)nc3ccccc3c2=O)cc1	i	2	i	290	37*	-42*
CCCCCn1c(=O)c(C(=O)Nc2nc(CC(=O)OCC)cs2)c(O)c2ccccc21	i	22	i	377	·	·
COc1ccc(C2NCc3ccc4c(c3-n3cccc32)OCO4)cc1O (stereo unspecified)	i	19	11*	142	16*	i
Nc1c([N+](=O)[O-])cc(F)c(N2CCNCC2)c1Br	i	19	i	434	43*	-55*
COc1ccc2[nH]cc(CCN)c2c1	i	15	i	199	·	·
COc1ccc(CCNCc2ccc(C)s2)cc1OC	i	17	i	480	·	·
Cc1ccccc1NP(=O)(Oc1ccccc1F)Oc1ccccc1F	i	7	6.3*	65	9.9*	i
COc1ccc(-n2c(-c3ccccc3Br)nc3ccccc3c2=O)cc1	i	4	i	182	·	·
COc1ccc2[nH]c3c(c2c1)CCN=C3C	i	22	7.1*	267	47*	-45*
C[C@]12CCC3[C@@H](CCC4=CC(=O)CC[C@@]43C=O)C1CCC2=O (stereo partly specified)	i	7	i	180	·	·
CC1CN(c2ccc([N+](=O)[O-])c3cccnc23)CC(C)N1 (stereo unspecified)	i	-8	i	362	48*	-84*
CCOc1cc2c(cc1OCC)-n1cccc1C(c1ccccc1O)NC2 (stereo unspecified)	i	2	i	i	·	·
SMILES	CHT block	VLA-4 inh	CHT PAM	T cell modulator	CHT act confirm	HEK293 MP dye
O=P1(Oc2ccccc2)OCCCS1 (stereo unspecified)	i	10	i	193	·	·
O=C(CNC(=O)c1cccc(Cl)c1)Nc1ccc(Br)cc1C(=O)c1ccccc1	i	10	7.7*	203	20*	i
CC(=O)c1cn(Cc2ccc(F)cc2)c2ccccc12	i	-5	i	255	·	·
CN1CCN(C(=O)COc2ccc(Oc3ccccc3)cc2)CC1	i	5	i	235	·	·
C/C(=N\N1CCCCCC1)c1c(O)n(-c2ccccc2C)c(=O)[nH]c1=O	i	-2	i	264	·	·
C[C@H]1CCC/C=C/C2C[C@H](O)CC2[C@H](O)/C=C/C(=O)O1 (stereo partly specified)	i	5	i	116	·	·

Screening data as filed in PubChem.
